RanGTP-Imp inh: inhibitors of RanGTP-importin-beta interaction, primary screen, biochemical, FRET, CFP-Ran, YFP-importin-beta, homogeneous; 300,000 compounds, 1.1% hits; inhibition, % (no concentration beside the values); cell-free CFP-Ran/YFP-importin-beta FRET ratio; AID 2216;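 active means more than half of the replicate wells show a fall in the fluorescence ratio signal beyond about 16%, limit read from the data, passing the limit was not always enough; inconclusive means exactly half of the replicate wells pass the set limit; inactive means fewer than half of replicates pass the limit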;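 further: 0% = DMSO wells and 100% = Ran loaded with GDP instead of GTP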
Runt-SMMHC FRET: inhibitors of human RUNX1 Runt domain binding to CBFb-SMMHC; Q01196+Q13951; Cerulean-Runt/Venus-CBFb-SMMHC FRET ratio 530/480, 1 h; inhibition, % at 20 µM; 220,000 compounds, 0.74% hits; AID 1434;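 active means mean inhibition across duplicate retests at 20 µM reaching about 50%, limit read from the data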;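 further: 0% = DMSO wells and 100% = wells with excess untagged CBFb-SMMHC; inhibitors lower the FRET ratio by blocking Runt binding to CBFb-SMMHC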
Target sequence (Q01196 whole entry, looked up, the tested form may be a part): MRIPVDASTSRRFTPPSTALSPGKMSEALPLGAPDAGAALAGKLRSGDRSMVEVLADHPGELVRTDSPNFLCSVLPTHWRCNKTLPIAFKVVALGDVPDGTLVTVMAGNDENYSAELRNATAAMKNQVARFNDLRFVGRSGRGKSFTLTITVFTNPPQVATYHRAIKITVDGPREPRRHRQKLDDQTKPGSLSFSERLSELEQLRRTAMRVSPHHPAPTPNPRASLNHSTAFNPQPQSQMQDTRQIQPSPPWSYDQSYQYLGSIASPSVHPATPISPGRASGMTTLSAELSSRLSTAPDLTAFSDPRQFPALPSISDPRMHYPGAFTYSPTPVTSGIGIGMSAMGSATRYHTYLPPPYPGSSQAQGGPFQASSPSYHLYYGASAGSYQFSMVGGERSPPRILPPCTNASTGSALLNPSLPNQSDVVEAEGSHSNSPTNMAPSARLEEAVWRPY
Target sequence (Q13951 whole entry, looked up, the tested form may be a part): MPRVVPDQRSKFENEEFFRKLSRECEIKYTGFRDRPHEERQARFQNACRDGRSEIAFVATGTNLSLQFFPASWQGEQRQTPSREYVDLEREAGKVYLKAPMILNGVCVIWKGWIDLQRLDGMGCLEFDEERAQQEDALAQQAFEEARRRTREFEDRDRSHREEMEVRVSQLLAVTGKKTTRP
Wee1 degr inh: human Wee1 degradation inhibition, primary screen | P30291 | HeLa Luc-Wee1K328M stability, luciferase luminescence; 100% = proteasome inhibitor MG132 effect | reporter increase, % at 5 µM | 220,000 compounds, 1.2% hits | AID 1321;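 active means activation above the mean of all tested compounds plus 3 SD, set per screening run, cut at about 8.8% in these data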;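 further: cells exposed to compound for 20 h before luminescence read; 0% = DMSO alone and 100% = MG132 at 30 µM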
Runt-CBFb FRET: blocks binding of human RUNX1 Runt domain to CBFb | Q01196+Q13951 | Cerulean-Runt/Venus-CBFb FRET ratio 530/480, 1 h | inhibition, % at 20 µM | 220,000 compounds, 0.46% hits | AID 1496;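 active means inhibition over about 50% at 20 µM in the single-dose screen, limit read from the data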;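 further: 0% = DMSO wells and 100% = excess unlabeled CBFb competitor control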
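System: Cerulean-labeled Runt domain protein | Quantity: 100 nM of each labeled protein | Schedule: 1 h compound exposure, room temperature | Detection: Fluorescence energy transfer, 422 nm excitation, 530/480 nm emission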
AI-2 QS mod: Vibrio harveyi AI-2 quorum sensing modulation; Vibrio harveyi JMH597 AI-2 luminescence/OD600 ratio, 9 h; hits give low values; strain lacks LuxN and CqsS sensors; 0 = neutral-control median; activity change, % at 7.5 µM; 300,000 compounds, 0.4% hits; AID 2094; in the data active means activity change below about -75%, passing the limit was not always enough; inconclusive means no clear call, values can overlap the other calls;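 further: luminescence divided by OD600 gain over 9 h not by final OD600 alone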
KLK7 zymogen act: activators of human kallikrein-7 zymogen. 370,000 compounds, 0.9% hits. P49862. activation, % at 7 µM. purified proKLK7, EDANS-DABCYL substrate fluorescence; 100% is mature enzyme control, 0% vehicle. AID 652039;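 active means activation above the mean of all tested compounds plus 3 SD, computed per campaign excluding outliers beyond control limits, cut at about 13% in these data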
proKLK7 act conf: proKLK7 activation, confirmation. shares compounds with KLK7 zymogen act. purified proKLK7, EDANS-DABCYL substrate fluorescence; scaled: vehicle 0, mature enzyme 100. activation, % at 7 µM. 3,200 compounds, 68% hits;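 active means activation, as change over the incubation, above the mean of all tested compounds plus 3 SD, cut at about 13% in these data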
EDANS-DABCYL int: counter-screen for kallikrein-7 activators: EDANS-DABCYL optical interference | shares compounds with KLK7 zymogen act | EDANS-DABCYL substrate fluorescence interference, no enzyme, 4 h; solvent 0%, active enzyme control 100% | activation, % at 7 µM | 3,200 compounds, 80% hits;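 active means activation above the all-compound mean plus 3 SD, ignoring values outside control-based bounds, cut at about 4.8% in these data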;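 further: value is the 4 h activation minus the activation read at time zero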
* marks the source's active call; other numbers are inactive results. Only some compounds are listed: those with a hit (about 2.9% of all), similar ones and a draw of the others.

Screening c1ccc(CCN2CCCCC2)nc1 returned KLK7 zymogen act 0.1.
For Cc1ccc2c(c1)=NC(=O)/C(=C/c1c(O)[nH]c(=O)[nH]c1=O)C=2 the results were RanGTP-Imp inh -3.3, Runt-SMMHC FRET -2.4, Wee1 degr inh -1.7, Runt-CBFb FRET 25.9, AI-2 QS mod 23.9, KLK7 zymogen act 17.8*, proKLK7 act conf 45.9* and EDANS-DABCYL int 45.0*.
For COc1cc([C@H]2OC[C@H]3[C@@H]2CO[C@@H]3c2cc(OC)c(O[C@@H]3O[C@H](CO)[C@@H](O)[C@H](O)[C@H]3O)c(OC)c2)cc(OC)c1O[C@H]1O[C@@H](CO)[C@H](O)[C@@H](O)[C@@H]1O the results were KLK7 zymogen act -1.1.
Nc1c(C(=O)NCc2ccco2)c2nc3ccccc3nc2n1CCN1CCCCC1 was read as RanGTP-Imp inh 71.4*, Runt-SMMHC FRET 62.6, Wee1 degr inh 1.0, Runt-CBFb FRET 8.2, AI-2 QS mod 12.1, KLK7 zymogen act 62.8*, proKLK7 act conf -56.6 and EDANS-DABCYL int -69.0.
For Cc1c(CC(=O)N2C[C@H]3C[C@@H](C2)c2cccc(=O)n2C3)c(=O)oc2c(C)c(O)ccc12 the results were RanGTP-Imp inh 70.6*, AI-2 QS mod 12.5, KLK7 zymogen act 65.2*, proKLK7 act conf 67.9* and EDANS-DABCYL int 71.9*.
OC1(CN2CCOCC2)C2CC3CC(C2)CC1C3 (stereo not given) was read as RanGTP-Imp inh 2.7, Runt-SMMHC FRET 2.2, Wee1 degr inh 1.1, Runt-CBFb FRET -0.9, AI-2 QS mod 14.1 and KLK7 zymogen act -0.2.
CN(C)CCN=Cc1c(O)n(CCC2=CCCCC2)c(=O)[nH]c1=O was read as RanGTP-Imp inh 2.2, Runt-SMMHC FRET 2.9, Wee1 degr inh -0.3, Runt-CBFb FRET -0.6, AI-2 QS mod 12.0, KLK7 zymogen act 27.2*, proKLK7 act conf 1.0 and EDANS-DABCYL int -0.3.
`Cc1ccccc1-n1c(O)c(/C=N/NC(=O)c2ccccc2O)c(=O)[nH]c1=S` gave RanGTP-Imp inh 4.9, Runt-SMMHC FRET 59.3*, Wee1 degr inh -3.3, Runt-CBFb FRET 28.7, AI-2 QS mod 10.7 and KLK7 zymogen act -0.1.
`CCOC(=O)c1c(NS(=O)(=O)c2ccccc2)n(CCCOC)c2nc3ccccc3nc12` gave RanGTP-Imp inh 105.9*, Runt-SMMHC FRET 10.3, Wee1 degr inh -3.0, Runt-CBFb FRET 0.3, AI-2 QS mod 13.9, KLK7 zymogen act 81.9*, proKLK7 act conf 66.2* and EDANS-DABCYL int 70.0*.
Screening Cc1ccc(S(=O)(=O)c2nc(-c3ccccc3Cl)oc2N(C)C2CCN(C)CC2)cc1 returned KLK7 zymogen act -0.6.
For CCOC(=O)c1cc2c(cn1)[nH]c1ccccc12 the results were RanGTP-Imp inh inconclusive, Runt-SMMHC FRET 1.3, Wee1 degr inh -1.1, Runt-CBFb FRET -3.3, AI-2 QS mod 16.4, KLK7 zymogen act 20.3*, proKLK7 act conf -2.5 and EDANS-DABCYL int -4.6.
CCOc1ccc(-c2cc(C)[n+](CCN3CCOCC3)c(-c3ccc(OCC)cc3)c2)cc1 was read as RanGTP-Imp inh 0.9, Runt-SMMHC FRET 1.7, Wee1 degr inh -1.2, Runt-CBFb FRET -0.2, AI-2 QS mod 10.7, KLK7 zymogen act 25.2*, proKLK7 act conf 28.9* and EDANS-DABCYL int 28.4*.
For COC(=O)C12CCc3c(ccc4cc(OC)ccc34)C1=CC(=O)C2 (stereo not given) the results were KLK7 zymogen act 92.9*, proKLK7 act conf 65.2* and EDANS-DABCYL int 79.3*.
Screening Cc1ccc(-n2c(O)c(/C=N/NC(=O)c3ccncc3)c(=O)[nH]c2=O)cc1 returned RanGTP-Imp inh -0.5, Runt-SMMHC FRET 3.4, Wee1 degr inh 5.8, Runt-CBFb FRET 2.4, AI-2 QS mod 10.4 and KLK7 zymogen act -0.8.
For O=C1NC(=O)C(=Cc2ccc3c(c2)OCO3)C(=O)N1 the results were RanGTP-Imp inh inconclusive, Runt-SMMHC FRET 5.8, Wee1 degr inh 9.1*, Runt-CBFb FRET 5.4, AI-2 QS mod 46.6 and KLK7 zymogen act 0.5.
For C[C@@H]1CN([C@@H](C)CO)C(=O)CCCn2nncc2CO[C@@H]1CN(C)C(=O)Oc1ccccc1 the results were KLK7 zymogen act 0.0.
`CN(C)c1ccc(C=C2C(=O)NC(=O)NC2=O)cc1` gave KLK7 zymogen act -0.6.
Screening O=C(Cn1cnc2sc3c(c2c1=O)CCCC3)NCCCC(=O)N1CCC2(CC1)OCCO2 returned RanGTP-Imp inh 7.9, Runt-SMMHC FRET 3.5, Wee1 degr inh -0.7, Runt-CBFb FRET 1.6, AI-2 QS mod 9.5 and KLK7 zymogen act 0.3.
Screening c1ccc(CN2CCN(Cc3ccc4ccccc4c3)CC2)cc1 returned RanGTP-Imp inh -3.3, AI-2 QS mod -7.7 and KLK7 zymogen act 0.3.
C=CCNC(=O)c1c(N)n(CCN2CCOCC2)c2nc3ccccc3nc12 was read as RanGTP-Imp inh 80.1*, Runt-SMMHC FRET 43.7, Wee1 degr inh -0.6, Runt-CBFb FRET 81.2*, AI-2 QS mod 17.0 and KLK7 zymogen act 0.1.
Screening CC[C@@H](CO)NC(=O)[C@@H]1C=C2c3cccc4[nH]cc(c34)C[C@H]2N(C)C1 returned KLK7 zymogen act 19.5*, proKLK7 act conf 1.6 and EDANS-DABCYL int 0.4.
For O=c1ccc2cc(OC3O[C@H](CO)[C@@H](O)[C@H](O)[C@H]3O)c(O)cc2o1 (stereo not given in full) the results were KLK7 zymogen act 53.0*, proKLK7 act conf 59.1* and EDANS-DABCYL int 74.0*.
For c1cncc(C2Nc3cccc4cccc(c34)N2)c1 the results were RanGTP-Imp inh 3.0, Runt-SMMHC FRET -4.2, Wee1 degr inh 11.5*, Runt-CBFb FRET -3.6, AI-2 QS mod 6.1 and KLK7 zymogen act 0.3.
For Cc1ccc(Cn2nc(C(=O)Nc3ccc(Br)cc3)cc2C)cc1 the results were RanGTP-Imp inh 1.4, AI-2 QS mod -5.1 and KLK7 zymogen act -0.2.
`CCC(C)n1c(O)c(C=Nc2cccc(C(F)(F)F)c2)c(=O)[nH]c1=S` (stereo not given) gave RanGTP-Imp inh 0.7, Runt-SMMHC FRET 9.8, Wee1 degr inh -2.4, Runt-CBFb FRET 5.7, AI-2 QS mod 11.9 and KLK7 zymogen act -0.1.
c1ccc(CNC2CN3CCC2CC3)cc1 (stereo not given) was read as KLK7 zymogen act -0.8.
